Among the data in ChEMBL document CHEMBL6134784, “Furoxan-piplartine hybrids as effective NO donors and ROS inducers in PC3 cancer cells: design, synthesis, and biological evaluation” (RSC Med Chem, 2024) are IC50, selectivity ratio and Activity values, retold here.

The subject of one data set is MCF7. As to the kind of experiment: Cytotoxicity against human MCF7 cells assessed as reduction in cell viability measured after 48 hrs by CCK-8 assay. In kind it is functional, cell-based. Conditions: MCF7, 48 h. In a few lines: (§1)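 CCK-8 viability: cells grown in RPMI-1640 with 10% FBS, 1×10^4 per well, attached 24 h, then medium replaced with fresh medium containing a range of compound concentrations for 48 h at 37 °C, 5% CO2. CCK-8 added 3 h, absorbance 450 nm; vehicle control set as 100%. IC50 by nonlinear regression, mean ± SD, at least two experiments in triplicate.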
In general terms: Tetrazolium assays rely on reduction of a dye to a coloured formazan, in cell work by metabolically active cells.

A short description of data set [1]: Cytotoxicity against human MCF-10A cells assessed as reduction in cell viability measured after 48 hrs by CCK-8 assay. In kind it is toxicity, cell-based. In a few lines: as §1
For data set [2], the system named is PC-3. As to the kind of experiment: Cytotoxicity against human PC-3 cells assessed as reduction in cell viability measured after 48 hrs by CCK-8 assay. The class given is functional, cell-based. The following applies: PC-3, 48 h. In a few lines:
as §1

Data set [3] in a line: Cytotoxicity against human PNT2 cells assessed as reduction in cell viability measured after 48 hrs by CCK-8 assay. In kind it is toxicity, cell-based. Summed up: as §1
In a further data set the test system is OVCAR-3. As to the kind of experiment: Cytotoxicity against human OVCAR-3 cells assessed as reduction in cell viability measured after 48 hrs by CCK-8 assay. In kind it is functional, cell-based. The following applies: OVCAR-3, 48 h. Summed up:
as §1

A short description of data set [4]: Selectivity index, ratio of IC50 for cytotoxicity against human MCF-10A cells to IC50 for cytotoxicity against human MCF7 cells. The class given is toxicity, cell-based. The following applies: MCF-10A cells versus MCF7 cells, read-out: Ratio IC50. Summed up:
(§2)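 CCK-8 was added for 3 h and A450 read, with vehicle set as 100% viability. IC50 was fitted by nonlinear regression from ≥2 experiments in triplicate. SI = normal-cell IC50 divided by the matched cancer-cell IC50.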

A short description of data set [5]: Selectivity index, ratio of IC50 for cytotoxicity against human PNT2 cells to IC50 for cytotoxicity against human PC-3 cells. In kind it is toxicity, cell-based. The following applies: PNT2 cells versus PC-3 cells, read-out: Ratio IC50. Summed up:
as §2

The subject of data set [6] is PC-3. Nature of the data set: Induction of nitric oxide production in human PC-3 cells assessed as nitrite level at 100 uM measured after 12 to 48 hrs by Griess assay. In kind it is functional. Conditions: time 12-48 hrs. In a few lines:
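PC3 cells were seeded at 1×10^4 per well and grown 24 h, then moved to serum-free RPMI with 100 μM compound for 12, 24 or 48 h at 37 °C. Supernatant was mixed with 1% sulfanilamide in 2.5% H3PO4 (10 min, dark), then 0.1% NED (10 min, 37 °C), and A540 was read. Nitrite was calculated from a NaNO2 curve (0–100 μM). Controls were DMSO and SNP 100 μM. Data from ≥3 independent experiments in triplicate, mean ± SD.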
On the technique in general: Nitrite, measured by Griess reagent, commonly stands in for NO production.

Data set [7] concerns PC-3. Nature of the data set: Induction of morphological changes in human PC-3 cells assessed as reduction in cell density at 0.24 uM measured after 24 hrs by phase contrast microscopy. In kind it is functional, cell-based. Summed up:
(§3)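 PC3 cells were seeded at 1×10^5 per well in 6-well plates and treated after 24 h, with or without 1 mM N-acetyl-L-cysteine. The same observation field was imaged by phase contrast microscopy at 1, 2, 3, 4 and 24 h. DMSO vehicle served as control.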

Data set [8] concerns PC-3. Nature of the data set: Induction of morphological changes in human PC-3 cells assessed as loss of adhesion at 0.24 uM measured after 24 hrs in presence of antioxidant N-acetyl-L-cysteine by phase contrast microscopy. The class given is functional, cell-based. In a few lines: as §3
For data set [9], the system named is PC-3. Nature of the data set: Cytotoxicity against human PC-3 cells assessed as reduction in cell viability at 0.24 uM measured after 24 hrs by SRB assay. The class given is functional, cell-based. In a few lines:
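SRB assay: PC3 seeded 1×10^4 per well, after 24 h exposed 24 h at 37 °C, 5% CO2 with or without 1 mM N-acetyl-L-cysteine; vehicle 0.1% DMSO. Fixed with 15% TCA at 4 °C for 1 h, dried, stained 0.4% sulforhodamine B, dye solubilized in 10 mM Tris, absorbance 540 nm; ANOVA/Tukey.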

Data set [10] has as its system PC-3. As to the kind of experiment: Cell cycle arrest in human PC-3 cells assessed as reduction in cell accumulation at G0/G1 phase in presence of antioxidant N-acetyl-L-cysteine at 0.24 uM measured after 3 hrs by propidium iodide staining based flow cytometry. In kind it is functional. In a few lines:
(§4)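 PC3 cells seeded 1×10^5 per well in 6-well plates, exposed 3 h, with or without 1 mM N-acetyl-L-cysteine pretreatment; vehicle 0.1% DMSO. Harvested with trypsin-EDTA, fixed in 75% ethanol in PBS at 4 °C for 30 min, stained 1 h with RNase (1.5 mg mL^-1) and propidium iodide (90 μg mL^-1); DNA content by flow cytometry. Phase fractions compared with control by ANOVA/Tukey.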
On the technique in general: Flow cytometry measures light scatter and fluorescence of single cells or particles in a stream.

Data set [11] relates to PC-3. Nature of the data set: Induction of apoptosis in human PC-3 cells assessed as early apoptotic cells at 0.24 uM measured after 6 hrs by Alexa Fluor 488-annexin V/propidium iodide staining based flow cytometry (reference value: 6%). The class given is functional.
Data set [12] relates to PC-3. As to the kind of experiment: Induction of apoptosis in human PC-3 cells assessed as late apoptotic cells at 0.24 uM measured after 6 hrs by Alexa Fluor 488-annexin V/propidium iodide staining based flow cytometry (reference value: 3.37%). The class given is functional.
Data set [13] relates to PC-3. As to the kind of experiment: Induction of morphological changes in human PC-3 cells assessed as loss of adhesion at 0.05 uM measured after 24 hrs in presence of antioxidant N-acetyl-L-cysteine by phase contrast microscopy. The class given is functional, cell-based. In a few lines: as §3
The subject of data set [14] is PC-3. As to the kind of experiment: Induction of morphological changes in human PC-3 cells assessed as reduction in cell density at 0.05 uM measured after 24 hrs in presence of antioxidant N-acetyl-L-cysteine by phase contrast microscopy. In kind it is functional, cell-based. In a few lines: as §3
For data set [15], the system named is PC-3. As to the kind of experiment: Effect on NFE2L2 gene expression in human PC-3 cells at 0.05 uM measured after 3 hrs by qPCR analysis. The class given is functional, cell-based. Summed up:
(§5)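 Seeded 1×10^5 cells per well in 6-well plates; PC3 treated 3 h. Total RNA extracted, qPCR; each target normalized to reference gene (β-actin) by efficiency-corrected ΔΔCt (Pfaffl) against a control calibrator sample, efficiencies from amplification profiles. Mean ± SEM of four independent experiments.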

Data set [16] has as its system PC-3. As to the kind of experiment: Induction of mitochondrial membrane potential loss in human PC-3 cells at 0.05 uM measured after 30 mins by MitoTracker Red based confocal microscopy. The class given is functional, cell-based. Summed up: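 Confocal imaging of PC3 cells loaded with CellROX Green (2.5 μM) and MitoTracker Red (0.5 μM) for 30 min at 37 °C, then three PBS washes and immediate capture. The MitoTracker dye stains intact mitochondria and diffuses out when membrane potential drops. Vehicle 0.1% DMSO served as negative control and 1 mM H2O2 as positive control.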

Data set [17] has as its system PC-3. Nature of the data set: Cell cycle arrest in human PC-3 cells assessed as accumulation of cells at sub-G1 phase at 0.05 uM measured after 3 hrs by propidium iodide staining based flow cytometry (reference value: 0.75 +/- 0.21%). The class given is functional. Summed up: as §4
Data set [18] deals with PC-3. As to the kind of experiment: Cell cycle arrest in human PC-3 cells assessed as up regulation of CDKN1A gene expression at 0.05 uM measured after 3 hrs by qPCR analysis. In kind it is functional, cell-based. Summed up:
as §5

Data set [19] relates to PC-3. As to the kind of experiment: Induction of apoptosis in human PC-3 cells assessed as early apoptotic cells at 0.05 uM measured after 6 hrs by Alexa Fluor 488-annexin V/propidium iodide staining based flow cytometry (reference value: 6%). The class given is functional.

pIC50: −log10 of the molar value. Calls of active or inactive are those of the source. The rule behind the calls is not given here.

Broadly, the pIC50 is the IC50 on a negative log10 scale, so that one unit is a factor of ten. In general, IC50 refers to the concentration at which inhibition is half-maximal. As for `COc1cc(/C=C/C(=O)N2CCC=CC2=O)cc(OC)c1OCCCOc1no[n+]([O-])c1S(=O)(=O)c1ccccc1`, the pIC50 in the data set on MCF7 is 5.92; in the data set on PC-3 [2] it was 6.62; in the data set on OVCAR-3, 6.40. Also, the IC50 at 48 h in data set [1] is 3500 nM; in data set [3], 17800 nM. The selectivity ratio was 3 in [4] and 75.5 in [5]. The Activity was 23.5 µM in the data set with PC-3 [6], 9.17% in the data set on PC-3 [11] and 43.61% in the data set on PC-3 [12]. Also, the result in the data set with PC-3 [7], with PC-3 [9] and in the data set with PC-3 [10] was Active. In addition, the outcome in the data set on PC-3 [8] was inactive.

Turning to `COc1cc(/C=C/C(=O)N2CCC=CC2=O)cc(OC)c1OCCCCCCCCCCCCOc1no[n+]([O-])c1S(=O)(=O)c1ccccc1`, the pIC50 in the data set with MCF7 is 5.10; with PC-3 [2] it was 7.30; with OVCAR-3, 6.92. The IC50 at 48 h came out at 123000 nM in data set [1] and 14100 nM in [3]. The selectivity ratio in data set [4] is 15.7; in data set [5] it was 285. Also, the Activity with PC-3 [6] turned out to be 23.5 µM; in the data set with PC-3 [17], 9.8%; with PC-3 [19], 6.6%. Moreover, the outcome in the data set on PC-3 [13] and in the data set with PC-3 [14] was inactive. Besides, the result in the data set on PC-3 [15], with PC-3 [16] and in the data set on PC-3 [18] was Active.
